The subject of data set [1] is Streptococcus mutans. Briefly: Inhibition of biofilm formation of Streptococcus mutans UA159 after 16 hrs by crystal violet staining based serial dilution method. Type of data set: functional, organism-based. The procedure, abridged:
(§1)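 S. mutans UA159 co-incubated with compound at various concentrations; biofilm quantified by crystal violet protocol, read at OD562.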

Data set [2] concerns Streptococcus mutans. The data set is described as follows: Inhibition of biofilm formation of Streptococcus mutans UA159 at 25 to 100 uM by Syto9 staining based assay. In kind it is functional, organism-based. The procedure, abridged:
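S. mutans UA159 wild type co-incubated with compound at various concentrations; resulting biofilms stained with Syto9 and examined by microscopy.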

Data set [3] has as its system Streptococcus mutans. Briefly: Growth inhibition of Streptococcus mutans UA159 after 16 hrs. In kind it is organism-based. The procedure, abridged:
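S. mutans UA159 co-incubated with compound at various concentrations; growth measured at OD470.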

The subject of data set [4] is Streptococcus mutans. Briefly: Selectivity index, ratio of growth inhibition IC50 for Streptococcus mutans UA159 to biofilm inhibition IC50 for Streptococcus mutans UA159.
Data set [5] relates to Streptococcus mutans. The data set is described as follows: Inhibition of biofilm formation of Streptococcus mutans UA159 at 200 uM after 16 hrs by crystal violet staining. Type of data set: functional. The following applies: for inhibition at 200 µM: UA159, 16 h. The procedure, abridged: as §1
Data set [6] has as its system Streptococcus mutans. The data set is described as follows: Growth inhibition of Streptococcus mutans UA159 at 200 uM after 24 hrs. Conditions: for growth inhibition (GI): streptococcus mutans, […], 24 h, 200 µM; for inhibition at 200 µM: Streptococcus mutans, UA159, 24 h, read-out: GI. Type of data set: organism-based. The procedure, abridged:
(§2)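 S. mutans UA159, S. sanguinis or S. gordonii co-incubated with compound at various concentrations; growth read as OD470; inhibition expressed relative to DMSO.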

Data set [7] has as its target T1, Glucosyltransferase-SI (Streptococcus mutans serotype c (strain ATCC 700610 / UA159)) (UniProt P13470).
T1 sequence (whole entry): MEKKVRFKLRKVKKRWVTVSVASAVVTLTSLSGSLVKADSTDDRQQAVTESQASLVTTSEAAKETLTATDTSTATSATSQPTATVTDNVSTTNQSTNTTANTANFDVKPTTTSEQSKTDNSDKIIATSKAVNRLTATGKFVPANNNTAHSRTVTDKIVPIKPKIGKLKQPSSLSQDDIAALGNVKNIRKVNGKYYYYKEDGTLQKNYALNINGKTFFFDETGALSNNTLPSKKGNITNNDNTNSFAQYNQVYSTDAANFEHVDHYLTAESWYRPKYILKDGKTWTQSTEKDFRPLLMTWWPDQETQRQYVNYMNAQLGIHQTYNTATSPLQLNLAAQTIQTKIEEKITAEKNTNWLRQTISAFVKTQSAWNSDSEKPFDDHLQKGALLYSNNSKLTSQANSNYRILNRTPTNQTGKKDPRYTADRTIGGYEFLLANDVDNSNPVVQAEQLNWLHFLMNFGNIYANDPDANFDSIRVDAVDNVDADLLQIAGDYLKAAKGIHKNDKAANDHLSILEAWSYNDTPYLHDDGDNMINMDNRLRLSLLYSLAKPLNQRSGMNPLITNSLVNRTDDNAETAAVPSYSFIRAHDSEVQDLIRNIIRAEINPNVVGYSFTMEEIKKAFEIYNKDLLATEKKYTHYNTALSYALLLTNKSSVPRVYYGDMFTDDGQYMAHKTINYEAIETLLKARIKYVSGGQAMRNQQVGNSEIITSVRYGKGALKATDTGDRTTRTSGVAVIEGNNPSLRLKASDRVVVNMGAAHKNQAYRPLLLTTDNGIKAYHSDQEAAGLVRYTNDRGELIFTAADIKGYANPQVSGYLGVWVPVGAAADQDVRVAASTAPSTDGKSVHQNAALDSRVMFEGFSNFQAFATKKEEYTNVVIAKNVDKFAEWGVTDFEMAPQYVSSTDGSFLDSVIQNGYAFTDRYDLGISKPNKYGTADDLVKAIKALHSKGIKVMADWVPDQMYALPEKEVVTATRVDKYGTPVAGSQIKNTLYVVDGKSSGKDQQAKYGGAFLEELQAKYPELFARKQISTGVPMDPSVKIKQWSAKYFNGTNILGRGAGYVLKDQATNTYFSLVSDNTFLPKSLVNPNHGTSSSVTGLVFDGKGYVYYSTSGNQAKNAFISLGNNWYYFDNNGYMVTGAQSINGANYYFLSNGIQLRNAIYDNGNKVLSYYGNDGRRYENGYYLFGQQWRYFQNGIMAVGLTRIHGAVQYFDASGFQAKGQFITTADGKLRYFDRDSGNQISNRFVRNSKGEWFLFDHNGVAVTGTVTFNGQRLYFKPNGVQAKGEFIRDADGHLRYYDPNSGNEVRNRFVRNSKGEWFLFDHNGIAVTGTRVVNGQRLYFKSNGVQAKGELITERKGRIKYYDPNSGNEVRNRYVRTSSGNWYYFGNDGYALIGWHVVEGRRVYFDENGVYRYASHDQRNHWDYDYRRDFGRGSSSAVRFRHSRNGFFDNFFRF
The data set is described as follows: Inhibition of Wild-type Streptococcus mutans UA159 glucosyltransferase C at 50 uM by zymography. The procedure, abridged:
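Compound (50 µM) added to overnight S. mutans UA159 wild-type cultures; Gtfs concentrated from supernatants, run on duplicate SDS-PAGE; second gel used for zymogram, glucan band intensity taken as Gtf activity.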

Data set [8] addresses T1, Glucosyltransferase-SI (Streptococcus mutans serotype c (strain ATCC 700610 / UA159)). Briefly: Inhibition of Wild-type Streptococcus mutans UA159 glucosyltransferase C at 50 uM by coomassie blue staining based SDS-PAGE method. The procedure, abridged: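 Compound (50 µM) added to overnight S. mutans UA159 wild-type cultures; Gtfs collected and concentrated from supernatants, run on SDS-PAGE in duplicate; one gel Coomassie blue stained for protein levels.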

A further data set has as its system Streptococcus gordonii. The data set is described as follows: Growth inhibition of Streptococcus gordonii at 200 uM after 24 hrs. Type of data set: organism-based. Conditions: read-out: GI. The procedure, abridged: as §2
The test system of the next data set is Streptococcus sanguinis. The data set is described as follows: Growth inhibition of Streptococcus sanguinis SK36 at 200 uM after 24 hrs. Conditions: SK36, 24 h, read-out: GI. The procedure, abridged:
as §2

Setting [9] is: Streptococcus mutans, UA159, 16 h, read-out: IC50.
Setting [10] is: Streptococcus mutans, UA159, 16 h.

The structures appear in SMILES notation. Calls of active or inactive are those of the source. The calls are words filed in the database; no cut-off is given here.

With `O=C(/C=C/c1ccc(O)cc1O)c1cccc(O)c1` (stereo in doubt; 9) [listing 1 of 2 here], the inhibition result in the data set on Streptococcus mutans [1] was “Dose-dependent effect”. The inhibition entry in the data set with Streptococcus mutans [2] was “Active”.

In the case of `O=C(/C=C/c1cc(O)c(O)cc1O)c1ccccc1O` (stereo in doubt; 18c), the IC50 with Streptococcus mutans [1] was 224 µM; in the data set with Streptococcus mutans [3] (setting [9]), 323 µM. For the same compound, the “Ratio IC50” value in the data set with Streptococcus mutans [4] is 1.5.

With `O=C(/C=C/c1ccc(O)cc1O)c1cccc(O)c1` (stereo in doubt; 9a), the midpoint of inhibition with Streptococcus mutans [1], the IC50, lay at 68 µM. In addition, the “Ratio IC50” value in the data set on Streptococcus mutans [4] was determined as 9.4.

In the case of `O=C(/C=C/c1ccccc1)c1ccc(O)cc1O` [2',4'-DIHYDROXYCHALCONE], the inhibition result with Streptococcus mutans [5] was “inactive”. For the same compound, the “growth inhibition (GI)” value with Streptococcus mutans [6] is reported as “Not Active”.

For the compound `COc1ccc(/C=C/C(=O)c2cc(O)ccc2O)cc1`, the values for the inhibition at 200 µM with Streptococcus mutans [5] and in the data set on Streptococcus mutans [6] were 87% and 76%, respectively.

Regarding `O=C(/C=C/c1ccccc1O)c1cccc(O)c1`, in the data set on Streptococcus mutans [6], the “growth inhibition (GI)” value is “Not Active”.

`O=C(/C=C/c1cc(O)c(O)cc1O)c1ccccc1O` (stereo in doubt; 18d) [listing 1 of 2 here]: the inhibition entry in data set [7] and in [8] was “Active” each time.

For `COc1ccc(/C=C/C(=O)c2ccc(OC)c(OC)c2)cc1O`, the inhibition at 200 µM in the data set with Streptococcus mutans [5] came to 27%; with Streptococcus mutans [6] it was 30%.

For `COc1ccc(/C=C/C(=O)c2ccc3c(c2)OCO3)cc1O`, the inhibition entry with Streptococcus mutans [5] was “inactive”. The “growth inhibition (GI)” value with Streptococcus mutans [6] is recorded as “Not Active”.

For `O=C(/C=C/c1ccccc1O)c1ccc(O)cc1O`, in the data set on Streptococcus mutans [5], the inhibition entry was “inactive”. Besides, the “growth inhibition (GI)” value in the data set with Streptococcus mutans [6] is “Not Active”.

As to `O=C(/C=C/c1cc(Cl)cc(Cl)c1O)c1cccc(O)c1`, the inhibition at 200 µM came out at 81% in the data set with Streptococcus mutans [5] and 82% in the data set on Streptococcus mutans [6].

Consider `COc1cc(C(=O)/C=C/c2ccccc2O)ccc1O`, for which the inhibition at 200 µM with Streptococcus mutans [5] stood at 85%; in the data set with Streptococcus mutans [6] it was 71%. Further, the IC50 was 34 µM in the data set on Streptococcus mutans [1] (setting [10]) and 40 µM in the data set on Streptococcus mutans [3] (setting [9]).

With `COc1cc(/C=C/C(=O)c2ccccc2O)ccc1O`, the inhibition at 200 µM with Streptococcus mutans [5] was determined as 86%; in the data set on Streptococcus mutans [6] it was 85%. The concentration for half-maximal inhibition (IC50) came to 61 µM in the data set on Streptococcus mutans [1] (setting [10]) and 44 µM in the data set with Streptococcus mutans [3] (setting [9]).

Consider `COc1cc(/C=C/C(=O)c2ccc(O)cc2)cc(OC)c1OC`, for which the “growth inhibition (GI)” value in the data set on Streptococcus mutans [6] is recorded as “Not Active”.

With `O=C(/C=C/c1ccc(O)cc1O)c1cccc(O)c1` (stereo in doubt; 9) [listing 2 of 2 here], the inhibition at 200 µM in the data set with Streptococcus gordonii came to 10%; in the data set with Streptococcus mutans [5], 93%; in the data set with Streptococcus mutans [6], 10%; with Streptococcus sanguinis, 10%. In addition, the concentration for half-maximal inhibition (IC50) was 32 µM in the data set with Streptococcus mutans [1] and “Not Active” in the data set on Streptococcus mutans [3].

`O=C(/C=C/c1cc(O)c(O)cc1O)c1ccccc1O` (stereo in doubt; 18d) [listing 2 of 2 here]: the IC50 in the data set on Streptococcus mutans [1] turned out to be 76 µM; in the data set on Streptococcus mutans [3] (read-out: IC50), 376 µM. Besides, in the data set on Streptococcus mutans [4], the “Ratio IC50” value came to 4.9.

Turning to `O=C(/C=C/c1ccc(O)cc1)c1ccccc1O`, the inhibition at 200 µM with Streptococcus mutans [5] worked out at 27%; in the data set with Streptococcus mutans [6], 48%.

As for `O=C(/C=C/c1cccc(O)c1)c1ccccc1O`, the inhibition at 200 µM in the data set with Streptococcus mutans [5] was 84%; in the data set on Streptococcus mutans [6], 86%. Moreover, the IC50 in the data set on Streptococcus mutans [1] (setting [10]) is 64 µM; in the data set on Streptococcus mutans [3] (setting [9]), 32 µM.

`COc1ccc(/C=C/C(=O)c2cc(N(C)C)c(O)c(N(C)C)c2)cc1`: in the data set on Streptococcus mutans [5], the inhibition result is “inactive”. Also, in the data set with Streptococcus mutans [6], the “growth inhibition (GI)” value is listed as “Not Active”.

In general, IC50 refers to the midpoint of a concentration-inhibition curve.

The values above are taken from ChEMBL document CHEMBL3822431, “Hydroxychalcone inhibitors of Streptococcus mutans glucosyl transferases and biofilms as potential anticaries agents” (Bioorg Med Chem Lett, 2016).
